Published values from different studies.
Protocols differ between the studies behind these lines.
Target: Serine/threonine-protein kinase D1 (PRKD1, Homo sapiens, UniProt Q15139)
One construct used (Q15139 1-912): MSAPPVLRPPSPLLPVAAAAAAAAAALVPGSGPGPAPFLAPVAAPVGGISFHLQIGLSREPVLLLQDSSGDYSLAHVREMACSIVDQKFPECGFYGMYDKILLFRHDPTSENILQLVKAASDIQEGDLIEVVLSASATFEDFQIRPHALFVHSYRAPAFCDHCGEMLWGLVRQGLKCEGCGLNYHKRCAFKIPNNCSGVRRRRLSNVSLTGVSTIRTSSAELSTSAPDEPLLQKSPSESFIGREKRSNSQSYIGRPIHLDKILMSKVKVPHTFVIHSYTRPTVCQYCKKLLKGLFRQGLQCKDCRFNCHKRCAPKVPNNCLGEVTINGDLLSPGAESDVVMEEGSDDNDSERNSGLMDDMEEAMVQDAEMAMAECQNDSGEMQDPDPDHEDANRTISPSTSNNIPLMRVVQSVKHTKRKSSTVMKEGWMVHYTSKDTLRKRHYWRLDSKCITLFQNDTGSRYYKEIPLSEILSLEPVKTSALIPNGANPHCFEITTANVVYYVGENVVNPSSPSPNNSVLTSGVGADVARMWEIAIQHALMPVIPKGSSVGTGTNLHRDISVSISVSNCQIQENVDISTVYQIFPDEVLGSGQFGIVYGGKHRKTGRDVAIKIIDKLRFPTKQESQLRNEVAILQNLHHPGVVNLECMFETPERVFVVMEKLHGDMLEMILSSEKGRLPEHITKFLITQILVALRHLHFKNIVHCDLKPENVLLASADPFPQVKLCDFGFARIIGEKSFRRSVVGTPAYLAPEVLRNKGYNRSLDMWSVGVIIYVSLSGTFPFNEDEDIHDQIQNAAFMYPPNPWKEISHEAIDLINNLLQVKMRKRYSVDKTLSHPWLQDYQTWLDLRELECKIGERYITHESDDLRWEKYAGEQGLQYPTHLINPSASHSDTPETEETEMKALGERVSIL

COc1ncccc1-c1cnn2ccc(N3CCN(C(=O)OC(C)C)CC3)nc12  remaining binding (binding, competition with immobilised ligand; 1 µM): 100%
Cc1nn(C)cc1-c1nc2c(N3CCN(Cc4ccc(Cl)cc4)CC3)c(Cl)cnc2[nH]1  remaining binding (binding, competition with immobilised ligand; 1 µM): 100%
O=c1[nH]c2ccccc2n1C1CCN(Cc2ccc(-c3[nH]c4cc5ncnc5cc4nc3-c3ccccc3)cc2)CC1  remaining signal (cell-free assay; 0.5 µM): 94.7%
Nc1ncc(-c2nc(N3CCOCC3)nc(N3CCOCC3)n2)c(C(F)F)n1  remaining binding (binding, competition with immobilised ligand; 10 µM): 80%
Cn1cncc1[C@](O)(COc1ccc(C#N)cc1-c1ccc(OC(F)(F)F)cc1)c1ccc(C#N)cc1  remaining binding (cell-free assay, competition with immobilised ligand; 1 µM): 99%
Cn1cc(-c2cccc(N3CCc4c(sc5c4CC(C)(C)C5)C3=O)c2CO)cc(Nc2ccncn2)c1=O  inhibition (enzyme activity, inhibitor; 1 µM): 2%
COc1cc(Nc2ncc(F)c(Nc3ccc4c(n3)NC(=O)C(C)(C)O4)n2)cc(OC)c1OC  inhibition (binding; 10 µM): 17%
N#CC1(c2ccccn2)CCN(Cc2cc(C(=O)O)c(=O)n3ccccc23)CC1  remaining binding (cell-free assay, competition with immobilised ligand; 1 µM): 87%
Cn1cc(-c2cc(F)cc(N3CCn4c(cc5c4CCCC5)C3=O)c2CO)cc(Nc2ccc(N3CCN(C4COC4)CC3)cn2)c1=O  inhibition (enzyme activity, inhibitor; 0.1 µM): 12%
CC(C)(C)c1cc(C=C(C#N)C#N)cc(Br)c1O  remaining activity (enzyme activity, inhibitor; 0.5 µM): 100%
